Reference: ChEMBL document CHEMBL1133727, “Structure-activity relationships in a series of bisquaternary bisphthalimidine derivatives modulating the muscarinic M(2)-receptor allosterically” (J Med Chem, 2000)

Legend:
[1] = target: T1, Muscarinic acetylcholine receptor M2 (Sus scrofa, UniProt P06199); assay: Inhibition of [3H]- N-methyl-scopolamine ([3H]NMS) dissociation from porcine cardiac M2-receptors; conditions: read-out: Log 1/EC50 (converted)
T1 sequence (P06199 whole entry): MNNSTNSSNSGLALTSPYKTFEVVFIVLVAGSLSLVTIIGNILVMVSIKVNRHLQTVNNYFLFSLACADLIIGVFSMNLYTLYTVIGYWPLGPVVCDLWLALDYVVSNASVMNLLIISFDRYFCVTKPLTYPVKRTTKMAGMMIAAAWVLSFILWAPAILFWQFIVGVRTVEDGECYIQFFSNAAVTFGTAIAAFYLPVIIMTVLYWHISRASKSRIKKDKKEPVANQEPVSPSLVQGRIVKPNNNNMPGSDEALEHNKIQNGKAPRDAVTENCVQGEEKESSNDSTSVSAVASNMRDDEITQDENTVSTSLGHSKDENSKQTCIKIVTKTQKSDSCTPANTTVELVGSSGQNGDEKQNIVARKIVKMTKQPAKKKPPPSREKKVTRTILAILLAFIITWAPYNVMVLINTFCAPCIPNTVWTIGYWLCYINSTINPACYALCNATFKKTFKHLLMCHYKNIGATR
Outline: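 Porcine heart ventricular myocardium homogenate, stored at −80 °C. Membranes preincubated 30 min with [3H]NMS in 3 mM MgHPO4, 50 mM Tris, pH 7.3, 37 °C. Dissociation started with 1 µM atropine, with or without test compound. Bound ligand collected by filtration and counted by liquid scintillation. Monoexponential fit gave apparent k−1; EC50 for k−1 reduced to 50% of control, from four-parameter logistic fit.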

[2] = Partition coefficient (logP); type: physicochemical; conditions: octanol/water

EC50 [1] [nM]	logP [2]	SMILES
1000	3.65	C[N+](C)(CCCCCC[N+](C)(C)CCCN1C(=O)c2ccccc2C1Cc1ccccc1)CCCN1C(=O)c2ccccc2C1Cc1ccccc1 (centres undefined)
1410	1.46	C[N+](C)(CCCCCC[N+](C)(C)CCCN1C(=O)c2ccccc2C1=O)CCCN1C(=O)c2ccccc2C1=O
1580	2.48	CC(C)OC1c2ccccc2C(=O)N1CCC[N+](C)(C)CCCCCC[N+](C)(C)CCCN1C(=O)c2ccccc2C1OC(C)C (centres undefined)
1260	2.92	CC(C)SC1c2ccccc2C(=O)N1CCC[N+](C)(C)CCCCCC[N+](C)(C)CCCN1C(=O)c2ccccc2C1SC(C)C (centres undefined)
2000	1.55	C[N+](C)(CCCCCC[N+](C)(C)CCCN1Cc2ccccc2C1=O)CCCN1Cc2ccccc2C1=O
6030	1.45	C[N+](C)(CCCCCC[N+](C)(C)CCCN1C(=O)c2ccccc2C1O)CCCN1C(=O)c2ccccc2C1O (centres undefined)
66.1	2.96	C[N+](C)(CCCCCC[N+](C)(C)CCCN1C(=O)c2ccccc2/C1=C\c1ccccc1)CCCN1C(=O)c2ccccc2/C1=C/c1ccccc1
85.1	2.96	C[N+](C)(CCCCCC[N+](C)(C)CCCN1C(=O)c2ccccc2/C1=C/c1ccccc1)CCCN1C(=O)c2ccccc2/C1=C/c1ccccc1
6760	1.72	COC1c2ccccc2C(=O)N1CCC[N+](C)(C)CCCCCC[N+](C)(C)CCCN1C(=O)c2ccccc2C1OC (centres undefined)
70.8	2.96	C[N+](C)(CCCCCC[N+](C)(C)CCCN1C(=O)c2ccccc2/C1=C\c1ccccc1)CCCN1C(=O)c2ccccc2/C1=C\c1ccccc1
794	3.4	C[N+](C)(CCCCCC[N+](C)(C)CCCN1C(=O)c2ccccc2C1c1ccccc1)CCCN1C(=O)c2ccccc2C1c1ccccc1 (centres undefined)
2290	2.07	CCOC1c2ccccc2C(=O)N1CCC[N+](C)(C)CCCCCC[N+](C)(C)CCCN1C(=O)c2ccccc2C1OCC (centres undefined)
